MC4R antag cAMP – blocks human MC4R cAMP signaling. P32245. MC4R-expressing cells, MTII-stimulated cAMP, LANCE TR-FRET. inhibition, % at 6.5 µM. 360,000 tested, 0.48% active. AID 540295;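 active = inhibition above its plate's cutoff, the mean of tested wells on that plate plus 3 SD, cut at about 29% in these data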;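 note: 0% = Melanotan II alone and 100% = Melanotan II plus saturating MCL0020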
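System: U2OS-MC4R stable cell line; Technique: Eu-cAMP/anti-cAMP TR-FRET, emission 671 nm; Repeats: single well per compound; Also added: Melanotan II; Dosing: one concentration, 6.5 µM nominal; Schedule: 30-min compound, 1-h challenge, 1-h detection, room temperature.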
HTR2A ag – activates the mouse 5-HT2A serotonin receptor | P35363 | CHO-K1 mHTR2A beta-arrestin complementation, luminescence; percent of 30 µM serotonin response | activation, % at 7.6 µM | 360,000 tested, 0.66% active | AID 624169;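 active = activation above a run cutoff, the mean activation of all tested compounds plus 3 SD, cut at about 14% in these data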;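 note: 0% = plate median of compound wells and 100% = 30 µM serotonin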
FXN GAA850 act – activators of GAA850 frataxin (FXN) promoter. HEK293 lucGAA850 FXN promoter luciferase reporter, 24 h; percent of 10 µM SAHA response. activation, % at 6 µM. 360,000 tested, 0.56% active. AID 540364;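 active = activation above the average of all compounds screened plus 3 SD, cutoff fixed separately per campaign, cut at about 7.5% in these data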;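 note: 0% = DMSO wells and 100% = 10 µM SAHA wells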
AHR act – human AHR activation | activation, % at 5 µM | P35869 | AHR-responsive luciferase reporter cells, luminescence | 320,000 tested, 2.5% active; in the data active = activation above about 47%;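 note: 0% = vehicle wells and 100% = reference agonist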
MC4R barr agon – agonists of human melanocortin 4 receptor (MC4R) beta-arrestin; P32245; U2OS MC4R beta-arrestin complementation, luminescence; percent of melanotan II response, DMSO zero; activation, % at 8.9 µM; 360,000 tested, 0.98% active; AID 540308;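 active = activation above a per-plate cutoff, the mean activation of sample wells on that plate plus 3 SD, cut at about 8% in these data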
MOR ag counter – OPRM1 agonism in mouse HTR2A counterscreen; shares compounds with HTR2A ag; activation, % at 9.3 µM; U2OS OPRM1 beta-arrestin PathHunter, luminescence; DMSO 0%, DAMGO 9.3 µM 100%; 2,300 tested, 5.3% active;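 active = mean activation above the mean of DMSO-only wells plus 3 SD, cut at about 0.5% in these data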
Target sequence (P35372 whole entry, looked up): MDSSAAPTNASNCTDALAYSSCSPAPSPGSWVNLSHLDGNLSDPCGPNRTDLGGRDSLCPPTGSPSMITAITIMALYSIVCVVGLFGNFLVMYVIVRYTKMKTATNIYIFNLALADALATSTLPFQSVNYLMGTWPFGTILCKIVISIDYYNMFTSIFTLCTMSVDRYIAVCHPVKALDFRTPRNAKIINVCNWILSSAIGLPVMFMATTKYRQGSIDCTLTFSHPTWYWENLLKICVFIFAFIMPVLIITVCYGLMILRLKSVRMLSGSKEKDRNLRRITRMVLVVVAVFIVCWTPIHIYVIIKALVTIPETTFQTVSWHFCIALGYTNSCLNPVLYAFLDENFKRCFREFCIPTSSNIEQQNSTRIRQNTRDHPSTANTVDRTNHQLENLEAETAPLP
m5-HT2A ag conf – mouse HTR2A agonism confirmed. shares compounds with HTR2A ag. activation, % at 7.6 µM. AID 624381. 2,300 tested, 19% active. CHO-K1 PathHunter beta-arrestin recruitment, luminescence; DMSO 0%, 30 µM serotonin 100%;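 active = mean activation across triplicates above the hit threshold derived in the original primary screen, cut at about 15% in these data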
Numbers without * were called inactive; x = no result shown. In the library only some 4.7% were active in any assay of this set; here they are far more common.

SMILES	MC4R antag cAMP	HTR2A ag	FXN GAA850 act	AHR act	MC4R barr agon	MOR ag counter	m5-HT2A ag conf
CC(C)(O)/C=C/C(=O)C(C)(O)C1C(O)CC2(C)C3CC=C4C(C=C(O)C(=O)C4(C)C)C3(C)C(=O)CC12C (stereo not given)	-11	30*	-14	x	-3	0	8
CC1=NN=C(c2ccc(N)cc2)c2cc3c(cc2C1)OCO3	16	31*	-1	0	1	0	40*
CC(C#N)CCC#N (stereo not given)	12	-2	-2	0	0	x	x
Cc1nc2ccccc2c(=O)n1-c1ccc(F)cc1F	-4	1	3	-1	0	x	x
CN1CCN(C(=O)Cc2ccccc2)CC1	-3	20*	1	3	3	-1	1
Cn1c(O)c(C(=NCCc2c[nH]c3ccccc23)c2ccccc2)c(=O)n(C)c1=O	-4	1	3	1	-4	x	x
c1ccc2c(CN3CCCCC3)c[nH]c2c1	2	4	1	13	-2	x	x
Brc1cccc(CNCCc2ccc3c(c2)OCO3)c1	5	21*	0	6	0	1.4*	21*
COc1ccc2c(c1O)-c1c(OC)c(OC)cc3c1[C@H](C2)N(C)CC3	7	-3	-1	3	0	x	x
CN1C[C@H](CNC(=O)OCc2ccccc2)C[C@@H]2c3cccc4c3c(cn4C)C[C@H]21	5	-1	0	2	2	x	x
CCOP(=S)(OCC)N1CC1	6	5	1	x	-2	x	x
Cc1ccc(CNCCc2ccc(F)cc2)s1	3	-1	0	2	-1	x	x
CC(=O)c1cccc(OCC(O)CN2CC=C(c3ccccc3)CC2)c1 (stereo not given)	2	19*	2	-2	0	-1	79*
O=C(Oc1c(Cl)cc(Cl)c2ccccc12)N1CCCCC1	-5	15*	3	11	4	0	6
CCOP(=O)(OCC)C(O)c1ccccc1 (stereo not given)	-4	16*	2	-1	-1	-1	-5
COc1ccc(OC(=O)N(C)C[C@@H]2OCc3cnnn3CCCC(=O)N([C@H](C)CO)C[C@@H]2C)cc1	23	6	0	x	2	x	x
COc1ccc(C=O)cc1O	3	4	0	0	-1	x	x
CC(=O)N1CCC(N2CCCC(C(=O)c3cccc(Cl)c3)C2)CC1 (stereo not given)	-2	36*	3	3	0	0	86*
O=C(Cc1ccccc1)N1CCN(Cc2ccccc2Cl)CC1	0	22*	2	0	0	-1	2
Cc1cc(C)cc(NC(=O)CCNC(=O)N2C[C@H]3C[C@@H](C2)c2cccc(=O)n2C3)c1	17	-1	-1	1	1	x	x
OCCNCCc1c[nH]c2ccc(OCc3ccccc3)cc12	2	6	0	1	-1	x	x
O=S(=O)(c1cc(Cl)cc(Cl)c1)N1Cc2cc(-c3cccc(F)c3)ccc2-n2nncc2C1	x	14*	x	x	x	0	-2
CCN(CC)CCOC(=O)c1ccc(N=Cc2c(O)[nH]c(=O)[nH]c2=O)cc1	-6	-7	-1	1	-2	x	x
CC(=O)c1ccc(OCC(=O)N2CCCC(N3CCN(c4ccccc4C)CC3)C2)cc1 (stereo not given)	5	-8	1	0	-1	x	x
COc1ccc(CCNCc2ccc(C)s2)cc1OC	3	16*	3	1	-1	0	-1
SMILES	MC4R antag cAMP	HTR2A ag	FXN GAA850 act	AHR act	MC4R barr agon	MOR ag counter	m5-HT2A ag conf
Cc1nc2cc(OC(=O)N(C)Cc3cccc(-c4ccncc4)c3)ccc2s1	x	20*	x	x	x	0	-4
COc1ccc2[nH]cc(CCN)c2c1	15	52*	0	3	-2	0	28*
CCN(CC)C(=O)N[C@H]1C[C@@H]2c3cccc4[nH]cc(c34)C[C@H]2N(C)C1	1	39*	-1	1	0	-1	93*
Clc1cccc(N2CCNCC2)n1	28	39*	3	0	-1	-1	24*
COC(=O)c1ccc(NC(=O)CSc2nc3ccc(N4C(=O)C5C6C=CC(C6)C5C4=O)cc3s2)cc1 (stereo not given)	6	2	-5	7	-1	x	x
C[C@]12CC[C@H](O)C[C@@H]1CC[C@@H]1[C@@H]2CC[C@]2(C)C(=O)CC[C@@H]12	5	22*	1	-1	2	-1	-4
COc1cc(CC(C)N)c(OC)cc1I (stereo not given)	6	70*	-1	0	-1	0	39*
CCOC(=O)COc1ccc2c(c1)c(C(C)=O)c(C)n2Cc1ccccc1	-1	-7	1	-1	-3	x	x
CCOC(=O)c1c(C=O)c2ccccc2n1Cc1ccccc1	4	4	3	0	0	x	x
COC1CC2C=C(C)C=CC=CC(=O)NC(c3ccccc3)CC=CCCC(O)CC(=O)C2=C1O (stereo not given)	x	21*	x	x	x	6.0*	19*
CC[C@H](C)[C@@H]1NC(=O)[C@@H](CC(C)C)NC(=O)[C@H](C(C)C)NC(=O)[C@H]2CSSC[C@H](NC1=O)C(=O)N2	x	57*	x	x	x	1.7*	41*
CC[C@H](C)[C@@H]1NC(=O)CNC(=O)c2csc(n2)[C@H](C(C)(C)O)OC(=O)C(C)(C)[C@H](CCCC(C)(Cl)Cl)OC(=O)c2csc1n2	x	15*	x	x	x	0	5
ClC1=C(Cl)C2(Cl)C3C(Cl)C=CC3C1(Cl)C2(Cl)Cl (stereo not given)	17	-3	0	-2	-2	x	x
O=C1NC(=O)C(Cc2cccs2)C(=O)N1	1	-2	1	2	-1	x	x
O=C(COc1ccc2ccccc2c1)N1CCN(Cc2c[nH]c3ccccc23)CC1	1	34*	1	42	1	0	19*
Cc1cc(N(CCCl)CCCl)ccc1C=NNC(=O)Cc1cc(=O)oc2cc(O)ccc12	1	8	-3	x	0	x	x
O=C(C[N+]12CCC(CC1)C(CO)C2)c1ccc(Br)cc1 (stereo not given)	22	-4	-2	-3	0	x	x
COc1ccc(CCNCc2cccn2C)cc1OC	0	25*	1	1	-2	-1	14
c1ccc(CNCCc2ccc3c(c2)OCO3)nc1	-2	4	3	5	0	x	x
[N-]=[N+]=NCc1cn2cccnc2n1	4	4	2	0	0	x	x
CC12C=CC(=O)C=C1CCC1C2C(O)CC2(C)C1CCC2(C)O (stereo not given)	-4	-4	0	x	-2	x	x

Bioassay records as filed in PubChem BioAssay.
